The values below come from ChEMBL document CHEMBL5143611, “Antillatoxin-Stimulated Neurite Outgrowth Involves the Brain-Derived Neurotrophic Factor (BDNF) - Tropomyosin Related Kinase B (TrkB) Signaling Pathway” (J Nat Prod, 2022).

Active and inactive are the calls of the source. The calls are words filed in the database; no cut-off is given here.

Test [1] has as its target BDNF/NT-3 growth factors receptor (Mus musculus) (UniProt P15209). Put plainly: Activation of TrkB receptor in Swiss Webster mouse immature cerebrocortical neuron assessed as phosphorylation of TrkB at Tyr516 residue at 30 nM incubated for 30 mins by western blot analysis. The conditions noted are these: filed as activator. Format: cell-based. Put shortly: (§1)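 DIV-1 cortical neurons in six-well plates exposed to 30 nM for 30 min at 37 °C. Where antagonists were used, 15 min preincubation. Exposure stopped on ice, cells washed in cold PBS and lysed 30 min at 4 °C. Protein measured by Bradford. Equal protein run on 10% SDS-PAGE, blotted to PVDF, probed with specific antibodies, ECL detection.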

Test [2] has as its target BDNF/NT-3 growth factors receptor (Homo sapiens) (UniProt Q16620). Briefly: Activation of full length isoform of TrkB receptor (unknown origin) expressed in mouse cerebrocortical neuron assessed as increase in neurite length at 30 nM incubated for 24 hrs by DiI dye based microscopic analysis. Format: cell-based. The note with it: filed as activator. Put shortly: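 E16 mouse cortical neurons plated at 0.5 × 10^6/well and lipofected 2 h after plating with 0.5 µg gene-of-interest plasmid or empty vector plus 0.25 µg GFP plasmid. 30 nM or vehicle added 3 h after transfection. Neurons imaged at DIV-2.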

Test [3] concerns the target Serine/threonine-protein kinase mTOR (Mus musculus) (UniProt Q9JLN9). Put plainly: Activation of mTOR signalling pathway in Swiss Webster mouse immature cerebrocortical neuron assessed as increase in mTOR phosphorylation at Ser2448 at […] incubated for 3 hrs by western blot analysis. Format: cell-based. The note with it: filed as activator. On the technique in general: Immunoblotting shows a protein as a band on a membrane.

Test [4] is described as follows: Induction of aspartate release in Swiss Webster mouse immature cerebrocortical neuron assessed as increase in aspartate concentration at 30 nM incubated for 2 hrs by HPLC based fluorescence method. Format: functional, Cerebral cortex neuron. Put shortly:
(§2)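 Cortical neurons at 5 DIV in 96-well plates. Medium saved and cells washed in Locke's buffer, pH 7.4. Exposure in that buffer for 2 h at 22 °C, then three washes and return to the saved medium for 22 h at 37 °C. Medium then collected, derivatized with o-phthaldialdehyde and analysed by HPLC with fluorescence detection.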

A short description of test [5]: Induction of aspartate release in Swiss Webster mouse immature cerebrocortical neuron assessed as increase in aspartate concentration at 100 nM incubated for 2 hrs by HPLC based fluorescence method. It counts as functional, Cerebral cortex neuron. Put shortly: as §2
Test [6] can be described thus: Induction of glutamate release in Swiss Webster mouse immature cerebrocortical neuron assessed as increase in glutamate release at 100 nM incubated for 2 hrs by HPLC based fluorescence method. Format: functional, Cerebral cortex neuron. Put shortly: as §2
Test [7] concerns Cerebral cortex neuron. Briefly: Induction of BDNF release in Swiss Webster mouse immature cerebrocortical neuron assessed as increase in BDNF release at 100 to 3000 nM incubated for 4 days by sandwich ELISA method. Format: functional, cell-based. The conditions noted are these: dose 100-3000 nM, time 4.0 day. Put shortly:
(§3)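 In situ sandwich ELISA. Plates coated overnight at 4 °C with anti-BDNF capture antibody, then blocked. Immature cortical neurons plated directly in the wells with BDNF standards and treated from 3 h after plating; 50 mM KCl served as comparator. After 4 days cells were washed off with TBST, and bound BDNF was detected with a polyclonal antibody for 2 h at RT.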
(An ELISA detects its analyte on a solid surface through an enzyme-linked reagent.)

Test [8] has as its target RAC-alpha serine/threonine-protein kinase (Mus musculus) (UniProt P31750). Briefly: Activation of Akt signalling pathway in Swiss Webster mouse immature cerebrocortical neuron assessed as increase in AKT phosphorylation of Ser473 by measuring fold change at […] incubated for 24 hrs by western blot analysis. Format: cell-based. The note with it: filed as activator, dose lower 10.0 µM.

A short description of test [9]: (§4) Induction of BDNF release in Swiss Webster mouse immature cerebrocortical neuron assessed as increase in BDNF release incubated for 4 days by sandwich ELISA method. Format: functional, cell-based. The note with it: Cerebral cortex neuron, 96 h. Put shortly:
as §3

Test [10] relates to Cerebral cortex neuron. The description is as §4. It counts as functional, cell-based. The note with it: time 4.0 day, DDE = dose-dependent effect. Put shortly:
as §3

The test system of test [11] is Cerebral cortex neuron. Put plainly: Induction of BDNF release in Swiss Webster mouse immature cerebrocortical neuron assessed as increase in BDNF synthesis at 30 nM incubated for 30 mins by western blot analysis. It counts as functional, cell-based. Put shortly: as §1
For test [12], the system named is Cerebral cortex neuron. Put plainly: Induction of glutamate release in Swiss Webster mouse immature cerebrocortical neuron assessed as increase in glutamate release at 30 to 100 nM incubated for 2 hrs by HPLC based fluorescence method. It counts as functional, cell-based. The conditions noted are these: dose 30-100 nM. Put shortly:
as §2

A short description of test [13]: Induction of glutamate release in Swiss Webster mouse immature cerebrocortical neuron assessed as increase in glutamate release at 30 nM incubated for 2 hrs by HPLC based fluorescence method. Format: functional, Cerebral cortex neuron. Put shortly: as §2

Sequence of BDNF/NT-3 growth factors receptor (Homo sapiens) (Q16620 32-822 limits assumed): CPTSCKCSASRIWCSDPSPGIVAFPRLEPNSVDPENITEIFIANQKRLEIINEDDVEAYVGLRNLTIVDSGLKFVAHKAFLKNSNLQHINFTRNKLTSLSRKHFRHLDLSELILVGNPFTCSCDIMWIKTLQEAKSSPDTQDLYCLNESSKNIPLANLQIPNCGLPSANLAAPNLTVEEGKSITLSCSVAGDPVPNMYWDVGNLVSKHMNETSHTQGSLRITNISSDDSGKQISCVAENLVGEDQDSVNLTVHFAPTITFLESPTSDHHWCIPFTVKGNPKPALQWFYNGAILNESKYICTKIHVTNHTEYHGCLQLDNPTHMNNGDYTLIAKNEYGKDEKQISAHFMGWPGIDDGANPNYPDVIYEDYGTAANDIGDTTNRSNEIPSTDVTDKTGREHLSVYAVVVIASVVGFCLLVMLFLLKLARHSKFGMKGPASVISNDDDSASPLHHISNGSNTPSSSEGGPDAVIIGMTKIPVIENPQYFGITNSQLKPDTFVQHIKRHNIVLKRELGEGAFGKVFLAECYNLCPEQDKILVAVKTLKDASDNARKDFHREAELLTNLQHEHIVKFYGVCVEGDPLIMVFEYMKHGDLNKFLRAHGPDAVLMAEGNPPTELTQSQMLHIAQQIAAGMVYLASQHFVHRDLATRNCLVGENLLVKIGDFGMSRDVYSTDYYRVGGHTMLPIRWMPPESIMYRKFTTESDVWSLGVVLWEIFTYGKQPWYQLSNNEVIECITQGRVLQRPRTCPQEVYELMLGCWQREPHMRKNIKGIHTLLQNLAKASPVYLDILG
Sequence of RAC-alpha serine/threonine-protein kinase (Mus musculus) (P31750 whole entry): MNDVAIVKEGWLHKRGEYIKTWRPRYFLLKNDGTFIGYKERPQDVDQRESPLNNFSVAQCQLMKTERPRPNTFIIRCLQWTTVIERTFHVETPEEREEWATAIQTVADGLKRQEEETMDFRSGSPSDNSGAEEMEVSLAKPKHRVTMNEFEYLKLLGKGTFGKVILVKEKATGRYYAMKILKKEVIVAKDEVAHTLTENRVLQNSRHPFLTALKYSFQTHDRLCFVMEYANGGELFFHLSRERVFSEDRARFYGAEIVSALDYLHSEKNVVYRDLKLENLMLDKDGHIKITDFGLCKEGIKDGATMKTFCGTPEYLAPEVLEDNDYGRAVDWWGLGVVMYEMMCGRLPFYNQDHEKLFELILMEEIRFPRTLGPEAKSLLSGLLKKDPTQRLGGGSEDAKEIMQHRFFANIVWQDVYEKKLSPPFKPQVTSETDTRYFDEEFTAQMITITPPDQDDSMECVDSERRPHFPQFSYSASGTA
Sequence of BDNF/NT-3 growth factors receptor (Mus musculus) (P15209 whole entry): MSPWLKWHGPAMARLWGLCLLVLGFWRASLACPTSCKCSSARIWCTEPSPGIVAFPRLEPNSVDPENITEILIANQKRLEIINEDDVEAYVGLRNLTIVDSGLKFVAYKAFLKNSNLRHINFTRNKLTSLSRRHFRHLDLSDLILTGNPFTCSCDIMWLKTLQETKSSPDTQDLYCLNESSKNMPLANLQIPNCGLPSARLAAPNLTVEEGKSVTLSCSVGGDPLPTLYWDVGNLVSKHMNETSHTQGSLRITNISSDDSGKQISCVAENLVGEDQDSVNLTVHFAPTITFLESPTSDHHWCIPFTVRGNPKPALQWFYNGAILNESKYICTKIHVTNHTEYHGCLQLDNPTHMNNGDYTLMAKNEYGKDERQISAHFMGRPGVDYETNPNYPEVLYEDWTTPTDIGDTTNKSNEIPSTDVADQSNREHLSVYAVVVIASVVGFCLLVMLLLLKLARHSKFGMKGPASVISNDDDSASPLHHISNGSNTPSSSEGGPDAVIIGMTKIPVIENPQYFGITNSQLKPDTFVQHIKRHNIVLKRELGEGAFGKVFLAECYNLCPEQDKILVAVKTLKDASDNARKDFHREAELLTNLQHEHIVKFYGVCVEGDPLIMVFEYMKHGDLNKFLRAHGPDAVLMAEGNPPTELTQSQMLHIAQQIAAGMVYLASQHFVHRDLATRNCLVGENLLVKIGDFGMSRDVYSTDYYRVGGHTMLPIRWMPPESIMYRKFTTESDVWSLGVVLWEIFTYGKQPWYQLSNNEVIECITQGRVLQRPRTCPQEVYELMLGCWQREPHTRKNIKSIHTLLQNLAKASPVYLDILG

Turning to `C=C1CC(=O)N[C@@H](C)C(=O)N(C)[C@@H](C(C)C)C(=O)NCC(=O)O[C@@H](/C(C)=C/C(C)=C/C(C)(C)C)[C@@H]1C` [ANTILLATOXIN], the result (in [1]; in [2]; with Cerebral cortex neuron [7]; in the test on Cerebral cortex neuron [11]; in the test with Cerebral cortex neuron [12]) was Active. The figures for the fold change (FC) in [3] and in [8] were 2 and 3, respectively. In addition, the Activity is 1.81 µM in test [4]; 1.73 µM in test [5]; 2.07 µM in [6]; “Dde” in the test on Cerebral cortex neuron [10]; 2.32 µM in test [13]. Further, in [9], the EC50 (as a rule, the concentration that produces a half-maximal response) was determined as 450 nM.
